From the RNAGym collection of RNA variant scans (doi:10.1126/science.aae0568)
This sample holds only a part of the variants without activity.

B1: tRNA (parent)
chain: GUUCCGUUGGCGUAAUGGUAACGCGUCUCCCUCCUAAGGAGAAGACUGCGGGUUCGAGUCCCGUACGGAACG

Variants of: B1
Test: yeast fitness relative to wild type (ratio to wild type); higher = fitter; tRNA-Arg(CCU), competitive growth, 37 C, YPD
Outline: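 Gene amplicons from the start population and from each of six end populations were read by 100-nucleotide paired-end sequencing. Those end populations came from pooled Saccharomyces cerevisiae strains carrying tRNA-Arg(CCU) gene variants at the native locus, competed in YPD at 37°C for 24 hours. Fitness relative to wild type was worked out from changes in genotype frequencies. Genotypes needed ≥ 100 starting reads, and estimates < 0.5 were set to 0.5.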

A15G C30G C31A C66U and A15G C30G G39C cannot be ordered by yeast fitness: no more than 0.5 for the first, no more than 0.5 for the second.

Compared with A15G C30G G63A, A15G C30U A69U is higher in yeast fitness: no more than 0.5 for the first, 0.609 for the second.

Compared with A15G C30U C55U, A15G C31G A40U C60G G67A is higher in yeast fitness: no more than 0.5 for the first, 0.529 for the second.

Going from A15G C31G G44C C46G to A15G C31U C60U, the yeast fitness falls from 0.647 to 0.543.

A15G C33U A40G G51C A57U and A15G C33U G50A cannot be ordered by yeast fitness: no more than 0.5 for the first, no more than 0.5 for the second.

A15G C34G C46U and A15G C34U A40U A69C cannot be ordered by yeast fitness: no more than 0.5 for the first, no more than 0.5 for the second.

Going from A15G C46G C61G A65G to A15G C46G G67A, the yeast fitness falls from 0.756 to 0.623.

First: A15G C49A G56A
Second: A15G C49G C55G
The yeast fitness of the first is lower: 0.506 for the first, 0.577 for the second.

Compared with A15G C49U, A15G C49U C61U is lower in yeast fitness: 1.07 for the first, 0.672 for the second.

Going from A15G C60G A69C to A15G C61A A69U, the yeast fitness rises from 0.585 to 0.643.

First: A15G G17A A69C
Second: A15G G17A C30A C61A
The yeast fitness of the first is higher: 0.586 for the first, no more than 0.5 for the second.

Going from A15G G17A C33U to A15G G17A G48A, the yeast fitness rises from no more than 0.5 to 0.681.

A15G G17A U19A U32G and A15G G17C C33A G56C A65C G68A cannot be ordered by yeast fitness: no more than 0.5 for the first, no more than 0.5 for the second.

Compared with A15G G18A A69U, A15G G18A U54A is lower in yeast fitness: 0.648 for the first, no more than 0.5 for the second.

Compared with A15G G18C, A15G G23A A36G C55A is lower in yeast fitness: 0.7 for the first, no more than 0.5 for the second.

Compared with A15G G23A C60U, A15G G23C is higher in yeast fitness: no more than 0.5 for the first, 0.712 for the second.

First: A15G G23C G44A
Second: A15G G25A A37G A70C
The yeast fitness of the first is lower: no more than 0.5 for the first, 0.522 for the second.

Going from A15G G38A A40C G41C C49U to A15G G39A A40G A57C, the yeast fitness falls from 0.597 to 0.534.

First: A15G G39C A69C
Second: A15G G41A
The yeast fitness of the first is lower: 0.624 for the first, 0.854 for the second.

First: A15G G41C G51C C61G
Second: A15G G44A G50C
The yeast fitness of the first is higher: 0.726 for the first, no more than 0.5 for the second.

First: A15G G44C G68U
Second: A15G G48A A65C
The yeast fitness of the first is lower: no more than 0.5 for the first, 0.686 for the second.

First: A15G G48A C62U
Second: A15G G56A A65C
The yeast fitness of the first is higher: 1.03 for the first, 0.619 for the second.

Going from A15G G56A C62U A70C to A15G G58A C62U A69C, the yeast fitness rises from 0.543 to 0.685.

Going from A15G G58A G68C to A15G G58C C62G, the yeast fitness falls from 0.596 to no more than 0.5.

First: A15G G63A
Second: A15G G67A A69C
The yeast fitness of the first is higher: 0.926 for the first, 0.767 for the second.

Compared with A15G U16G G39A A45C C61A, A15G U19C A37U C49U G51A is higher in yeast fitness: no more than 0.5 for the first, 0.555 for the second.

First: A15G U26A A45G C60U C62A
Second: A15G U26A C66A
The yeast fitness of the first is higher: 0.562 for the first, no more than 0.5 for the second.

A15G U26G C30U G51U G52A and A15G U26G C30U G52A cannot be ordered by yeast fitness: no more than 0.5 for the first, no more than 0.5 for the second.

A15G U28C C30U A36C A45U G50C and A15G U28C U35A G38A C46G C62U G67U cannot be ordered by yeast fitness: no more than 0.5 for the first, no more than 0.5 for the second.

Compared with A15G U32A, A15G U32A A43U is lower in yeast fitness: 0.637 for the first, 0.603 for the second.

Compared with A15G U35A G48A A57G C62G, A15G U35C is higher in yeast fitness: no more than 0.5 for the first, 0.892 for the second.

A15G U35C A36G A37G C61G G67C and A15G U35G A43G C66U cannot be ordered by yeast fitness: no more than 0.5 for the first, no more than 0.5 for the second.

Going from A15G U47C G68C to A15G U64A, the yeast fitness rises from no more than 0.5 to 0.706.

Compared with A15G U64G A69C, A15U A20C A43C G51A G56C is lower in yeast fitness: 0.564 for the first, no more than 0.5 for the second.

Going from A15U A20C C46G G50C C61G to A15U A20C U32G A65C, the yeast fitness falls from 0.604 to 0.537.

A15U A20G A37C and A15U A20G C30A G63C cannot be ordered by yeast fitness: no more than 0.5 for the first, no more than 0.5 for the second.

Going from A15U A20U C24U A65G A70C to A15U A20U C27G C49G, the yeast fitness rises from no more than 0.5 to 0.64.

A15U A21C C29U C30A G38A and A15U A21C G39C U54A cannot be ordered by yeast fitness: no more than 0.5 for the first, no more than 0.5 for the second.

Compared with A15U A21C U53C G56C A65G, A15U A21G C24U C33U A40C A43C C49U C61U is lower in yeast fitness: 0.77 for the first, 0.516 for the second.

Compared with A15U A21U, A15U A36C A40U G58C G67C is lower in yeast fitness: 0.708 for the first, no more than 0.5 for the second.

Going from A15U A36U C60G to A15U A40C C49U, the yeast fitness rises from no more than 0.5 to 0.528.

First: A15U A40G C46U
Second: A15U A40G G52C C62G
The yeast fitness of the first is higher: 0.697 for the first, no more than 0.5 for the second.

Compared with A15U A40U G52A G68A, A15U A42C G48A G50C is lower in yeast fitness: 0.596 for the first, no more than 0.5 for the second.

Compared with A15U A42G, A15U A43U C62U is lower in yeast fitness: 0.746 for the first, 0.611 for the second.

A15U A45C C46A G67A and A15U A45G C49G cannot be ordered by yeast fitness: no more than 0.5 for the first, no more than 0.5 for the second.

Going from A15U A57C to A15U A57C A65U, the yeast fitness rises from 0.637 to 0.794.

Compared with A15U A57G, A15U A57U A65C is lower in yeast fitness: 0.927 for the first, 0.586 for the second.

First: A15U A65C G67A
Second: A15U A69C
The yeast fitness of the first is lower: no more than 0.5 for the first, 0.77 for the second.

First: A15U C22G A37G C55G C60G
Second: A15U C22G C31U
The yeast fitness of the first is lower: no more than 0.5 for the first, 0.536 for the second.

A15U C22G C31U G50A and A15U C22G G52A A65U cannot be ordered by yeast fitness: no more than 0.5 for the first, no more than 0.5 for the second.

Going from A15U C22G U32A C66A to A15U C24A C34G G39U A65G, the yeast fitness rises from no more than 0.5 to 0.651.

A15U C24A G25A U47C G52C A65U and A15U C24A G25A U47C G52C C61G cannot be ordered by yeast fitness: no more than 0.5 for the first, no more than 0.5 for the second.

Compared with A15U C24G C66U, A15U C24U A37U U54G is lower in yeast fitness: 0.608 for the first, no more than 0.5 for the second.

Going from A15U C24U A65G to A15U C24U C27U, the yeast fitness falls from 0.53 to no more than 0.5.

First: A15U C24U G25C A37U A40C U53C G58C
Second: A15U C24U G44A
The yeast fitness of the first is lower: no more than 0.5 for the first, 0.503 for the second.

Going from A15U C27U U28G C33U to A15U C29A C34G C62U G68A, the yeast fitness rises from no more than 0.5 to 0.616.

A15U C29A C34G U59A A69C and A15U C29A C55A cannot be ordered by yeast fitness: no more than 0.5 for the first, no more than 0.5 for the second.

Going from A15U C29U to A15U C29U C33U, the yeast fitness falls from 0.749 to no more than 0.5.

First: A15U C30G C61U G68A
Second: A15U C30U
The yeast fitness of the first is lower: no more than 0.5 for the first, 0.859 for the second.

A15U C30U A37G and A15U C30U A37G U59A cannot be ordered by yeast fitness: no more than 0.5 for the first, no more than 0.5 for the second.

Compared with A15U C31U A70G, A15U C31U C33U G67A is higher in yeast fitness: 0.629 for the first, 0.642 for the second.

A15U C31U C46G A65G A70U and A15U C31U C49U G52A A57U G58C cannot be ordered by yeast fitness: no more than 0.5 for the first, no more than 0.5 for the second.

A15U C33G A43C G44U and A15U C33G C49A C60G cannot be ordered by yeast fitness: no more than 0.5 for the first, no more than 0.5 for the second.

A15U C33G C66U and A15U C33U G44C C55A cannot be ordered by yeast fitness: no more than 0.5 for the first, no more than 0.5 for the second.

First: A15U C34U A57U C60U
Second: A15U C46A C61G A69G
The yeast fitness of the first is higher: 0.725 for the first, no more than 0.5 for the second.

Going from A15U C46A G68U A70C to A15U C49G C55U A65U, the yeast fitness rises from no more than 0.5 to 0.56.

A15U C60G C61U G68A and A15U C60G G67A cannot be ordered by yeast fitness: no more than 0.5 for the first, no more than 0.5 for the second.

First: A15U C62U
Second: A15U C66U A70C
The yeast fitness of the first is higher: 0.787 for the first, 0.566 for the second.

Going from A15U G17A C46U C62U to A15U G17C A45U C49G C55U A70U, the yeast fitness falls from 0.865 to no more than 0.5.

Compared with A15U G18A C33G A42C, A15U G18C is higher in yeast fitness: no more than 0.5 for the first, 0.589 for the second.

First: A15U G18C A21G U59A C61G
Second: A15U G18C C34G A42G G52C
The yeast fitness of the first is lower: no more than 0.5 for the first, 0.575 for the second.

First: A15U G23A C60G
Second: A15U G25A
The yeast fitness of the first is lower: no more than 0.5 for the first, 1 for the second.

Compared with A15U G25A C33G C62G, A15U G25A C55G is higher in yeast fitness: no more than 0.5 for the first, 0.555 for the second.

Going from A15U G25C C34A to A15U G25C G68A, the yeast fitness falls from 0.941 to no more than 0.5.

A15U G38C G39A A43C A57U and A15U G38C G39A A43C G48A cannot be ordered by yeast fitness: no more than 0.5 for the first, no more than 0.5 for the second.

Going from A15U G38C G39A A43C U59A C60U to A15U G39A, the yeast fitness rises from no more than 0.5 to 0.667.

A15U G39C U47C and A15U G44A G58A G68C cannot be ordered by yeast fitness: no more than 0.5 for the first, no more than 0.5 for the second.

Going from A15U G44C to A15U G52C A65U G67C, the yeast fitness falls from 0.727 to no more than 0.5.

Going from A15U G63A A69C to A15U G63C C66G, the yeast fitness falls from 0.539 to no more than 0.5.

A15U U16C A40U U59A A70C and A15U U16G U35A U59A cannot be ordered by yeast fitness: no more than 0.5 for the first, no more than 0.5 for the second.

Compared with A15U U19A A20G A40U A43U C60G C62U A65G, A15U U19G is higher in yeast fitness: no more than 0.5 for the first, 0.631 for the second.

First: A15U U28A C46A
Second: A15U U28G C33U
The yeast fitness of the first is higher: 0.507 for the first, no more than 0.5 for the second.

Compared with A15U U32A G50A G51A G56C C61G, A15U U47C C49G C55U A65U is lower in yeast fitness: 0.538 for the first, 0.531 for the second.

For A15U U59C, the yeast fitness was 0.788.
